Screens: PubChem, several laboratories
PKD1 inh: inhibitors of human PKD1 kinase, biochemical, fluorescence polarization; AID 797, 2007; 200,000 compounds, 0.056% hits; PKD1 kinase fluorescence polarization assay; inhibition, % (concentration not given with the values); Serine/threonine-protein kinase D1 (Homo sapiens), Q15139; in the data active = inhibition above about 50%
Target sequence (Q15139 whole entry, looked up): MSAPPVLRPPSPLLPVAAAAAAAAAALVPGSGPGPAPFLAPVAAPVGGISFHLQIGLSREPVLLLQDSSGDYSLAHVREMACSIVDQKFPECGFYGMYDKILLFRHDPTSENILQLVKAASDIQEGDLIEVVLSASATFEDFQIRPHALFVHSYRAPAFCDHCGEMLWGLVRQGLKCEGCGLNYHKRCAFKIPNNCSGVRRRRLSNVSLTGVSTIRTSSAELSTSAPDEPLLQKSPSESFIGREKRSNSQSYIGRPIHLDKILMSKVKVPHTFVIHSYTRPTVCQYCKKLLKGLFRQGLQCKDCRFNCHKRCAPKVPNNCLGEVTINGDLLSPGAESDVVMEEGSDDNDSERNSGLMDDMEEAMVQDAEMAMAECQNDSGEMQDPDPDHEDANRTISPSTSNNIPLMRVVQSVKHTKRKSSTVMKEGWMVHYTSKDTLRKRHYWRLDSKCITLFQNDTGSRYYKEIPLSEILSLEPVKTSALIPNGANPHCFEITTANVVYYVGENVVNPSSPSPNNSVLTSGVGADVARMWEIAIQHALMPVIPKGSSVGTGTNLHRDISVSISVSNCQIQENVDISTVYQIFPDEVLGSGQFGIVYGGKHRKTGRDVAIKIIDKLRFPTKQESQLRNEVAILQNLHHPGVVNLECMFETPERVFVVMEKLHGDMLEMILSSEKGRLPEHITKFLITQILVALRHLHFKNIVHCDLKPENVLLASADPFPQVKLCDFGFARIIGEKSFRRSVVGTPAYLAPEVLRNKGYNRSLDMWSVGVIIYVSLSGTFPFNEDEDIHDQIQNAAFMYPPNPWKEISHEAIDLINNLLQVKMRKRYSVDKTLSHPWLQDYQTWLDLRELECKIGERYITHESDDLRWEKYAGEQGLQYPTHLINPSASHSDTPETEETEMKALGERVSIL
PERK inhibitor: block of dimerizer-induced PERK translation repression, primary screen, PERK inhibitor project, CHO PERK-DD cells, SEAP luminescence, HTS; AID 1416, 2008; 220,000 compounds, 0.17% hits; inhibition, % at 5.6 µM; CHO PERK-DD fusion, SEAP luminescence translation reporter; Eukaryotic translation initiation factor 2-alpha kinase 3 (Homo sapiens), Q9NZJ5;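 active = inhibition above the mean inhibition of all tested compounds plus 3 SD, set separately per screening campaign, cut at about 2.9% in these data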;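 note: PERK kinase domain activated by AP20187 dimerizer at 100 nM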
Rad51 HR inh: human RAD51 strand exchange inhibitors, primary screen, biochemical, fluorescence; inhibition, % at 10 µM; hRad51 DNA strand exchange, fluorescence dequenching; DNA repair protein RAD51 homolog 1 (Homo sapiens), Q06609; AID 1385, 2008; 200,000 compounds, 0.085% hits;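 active = inhibition above 40% at the single screening dose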
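material = hRad51 filaments on single-stranded DNA | timing = filaments 15 min 37 °C, then compound 30 min | signal = FRET fluorescence dequenching, excitation 485 nm, emission 520 nm | benchmarks = control wells and blank wells on each plate | evaluation = percent inhibition relative to plate controls and blanks | compound = 10 µM final, single point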
Hck-Nef inh: inhibitors of Nef-activated human Hck kinase, primary screen, biochemical, Z-Lyte FRET, 384-well, Hck-YEEI; Tyrosine-protein kinase HCK (Homo sapiens), P08631; Recombinant Hck-YEEI plus Nef, Z-Lyte FRET kinase assay; inhibition, % at 20 µM; 220,000 compounds, 0.68% hits;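 active = Hck-Nef kinase inhibition above about 50%, limit read from the data; inactive = inhibition below that limit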
MDM2 E3 inh: MDM2-luciferase reporter signal enhancers, primary screen, MDM2 E3 ligase inhibitor project, cell-based, luminescence, 1536-well; E3 ubiquitin-protein ligase Mdm2 (Homo sapiens), Q00987; cell-based MDM2 ubiquitination luciferase reporter, 2 h; 0 = plate control, 100 = twice control, blank-subtracted; signal enhancement, % at 5 µM; 210,000 compounds, 0.11% hits; AID 1230, 2008;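 active = signal enhancement of 30% or more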;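 note: luminescence tracks abundance of the self-degrading MDM2-luciferase fusion protein; higher signal means inhibition of MDM2 E3 ligase activity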
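test system = mammalian cells stably expressing self-ubiquitinating, self-degrading MDM2 E3–luciferase fusion | quantity = 2000 cells/well | incubation = cell settling 4 h, compound treatment 2 h, both 37 °C | signal = luminescence with SteadyLite reagent, 15 min at room temperature | evaluation = % enhancement relative to plate controls after blank subtraction | benchmarks = plate controls and plate blanks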
H9c2 TAG inh: inhibitors of triacylglycerol accumulation, primary screen, cell-based, uHTS, fluorescence, H9c2. H9c2 cells, Nile Red lipid (TAG) fluorescence; cells loaded with 200 µM oleic acid. inhibition, % at 12.5 µM. 230,000 compounds, 0.66% hits. AID 651582, 2012;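 active = pattern-corrected inhibition of lipid staining of at least 50% with the nuclear-stain viability signal not falling by more than 50%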
TAG conf: triacylglycerol accumulation inhibitors, retest, confirmation, cell-based, single concentration, Nile Red fluorescence, H9c2; shares compounds with H9c2 TAG inh; H9c2 lipid accumulation; cells loaded with 200 µM oleic acid; inhibition, % at 12.5 µM; 990 compounds, 71% hits;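 active = mean inhibition across replicates of 40% or more; inactive = mean inhibition below 40%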
A number is an active result; n = inactive; x = no result given. An excerpt weighted towards active compounds, which were near 1.3% of everything screened.

SMILES	PKD1 inh	PERK inhibitor	Rad51 HR inh	Hck-Nef inh	MDM2 E3 inh	H9c2 TAG inh	TAG conf
O=C(Nc1cccc(Cl)c1)c1nc[nH]c1C(=O)NCCCNC(=O)c1[nH]cnc1C(=O)Nc1cccc(Cl)c1	x	x	x	x	x	70	85
O=C(O)CC(NC(=O)C1CCCCC1)c1ccc(OC2CCCC2)cc1 (stereo unspecified)	n	n	n	n	n	n	x
O=C(N/N=C/c1ccc2c(c1)OCO2)c1cc(-c2ccncc2)nc2ccccc12	n	n	n	n	n	54	67
Cc1cccc(C(=O)N[C@H](C(=O)Nc2ncc(C)s2)C(C)C)c1	n	n	n	n	n	65	93
CC(C)C[C@H](CO)N(Cc1ccccc1)S(=O)(=O)N(Cc1ccccc1)[C@@H](CO)CC(C)C	x	x	x	x	x	56	46
NC(=O)c1cccc(-c2ccnc3c2CC(C(=O)NCc2ccc(F)c(F)c2)O3)c1 (stereo unspecified)	x	x	x	x	x	n	x
Oc1ccc(C[C@H]2CNC(=S)N2CC2CCCN2C[C@H](Cc2ccc(O)cc2)N2C[C@H](Cc3ccccc3)N(CC3CCCCCC3)C2=S)cc1 (stereo partly specified)	x	x	x	x	x	n	x
Cc1ccc(S(=O)(=O)N(C)C[C@@H]2OCc3ccccc3-c3c(n(C)c4ccccc34)C(=O)N([C@H](C)CO)C[C@@H]2C)cc1	x	x	x	x	x	n	x
Cc1cc(Cl)nc2c(C(C)C)cccc12	n	n	n	n	n	x	x
C[C@H](CO)N1C[C@H](C)[C@H](CN(C)S(=O)(=O)c2ccc(Cl)cc2)OCc2ccccc2-c2c(n(C)c3ccccc23)C1=O	x	x	x	x	x	50.8	79.8
COc1ccc(NC(=O)N(C)[C@H]2C[C@H]3c4[nH]c5ccc(-c6ccc7c(c6)OCO7)cc5c4CCN3C[C@H]2[C@H](C)O)cc1	x	x	x	x	x	59.7	65.7
COc1ccc(OC[C@@H](O)CNC(=O)c2cccc3c2C(=O)c2ccc(-c4ccc(F)cc4OCc4ccccc4)cc2S3(=O)=O)cc1	x	x	x	x	x	n	x
CSC1=NC(C(Cl)(Cl)Cl)N=C(c2ccc(C)cc2)N1 (stereo unspecified)	n	n	n	n	n	56.0	50.0
COc1cc(-c2noc(C)c2C#Cc2ccc(N)cc2)cc(OC)c1OC	x	x	x	x	x	57	47
Cc1ccccc1OCC(=O)Nc1sc(C(=O)Nc2cccc(C)c2C)c(C)c1C#N	n	n	n	n	n	x	x
C=CCNC(=O)C1CC1(c1ccc(C)cc1)c1ccc(C)cc1 (stereo unspecified)	x	x	x	x	x	n	x
CCOC(=O)c1[nH]c(C)c(C(=O)Nc2cc(Cl)ccc2C)c1C	n	n	n	n	n	x	x
O=[N+]([O-])c1ccc(Nc2nc(N/N=C\c3ccc4c(c3)OCO4)nc(N3CCCCC3)n2)cc1	n	n	n	n	n	66	n
CC(C)(C)c1ccc(Oc2ccc(NC(=O)c3ccccc3C(=O)O)cn2)cc1	x	n	n	n	n	61.7	n
COCCN(C(=O)COC(=O)CCOc1cccc(C)c1)c1c(N)n(Cc2ccccc2)c(=O)[nH]c1=O	x	x	x	x	x	n	x
CCN1CCN(Cc2ccc(C(=O)Nc3ccc(C)c(NCc4cnc(NC(=O)OC)cn4)c3)cc2C(F)(F)F)CC1	x	x	x	x	x	n	x
CSc1ccc(/C=C/C(=O)c2ccc(NC(=O)Cc3ccccc3)cc2)cc1	n	n	n	n	n	59	n
